Sampled rows, rich in hits. Any-hit rate of the full collection: about 4%.
FGF22 binding: FGF22 (human) thermal shift binding. Q9HCT0. recombinant FGF22 thermal shift, SYPRO orange fluorescence; percent of sucrose octasulfate shift, DMSO zero. activity (Tm shift, normalised), % at 9.99 µM. 340,000 tested, 1.5% active. AID 651658;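 active = mean Tm shift, scaled 0 neutral to 100 positive control, at about 1.3% or above, every replicate too, limit read from the data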
Target sequence (Q9HCT0 whole entry, looked up): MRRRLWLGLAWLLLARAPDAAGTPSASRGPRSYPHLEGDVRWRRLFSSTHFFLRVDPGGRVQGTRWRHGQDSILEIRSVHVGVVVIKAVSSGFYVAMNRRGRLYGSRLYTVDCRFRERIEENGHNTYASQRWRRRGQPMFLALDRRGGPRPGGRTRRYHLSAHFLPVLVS
E-sel inducer: induces E-selectin expression in human endothelial cells; activation, % at 7.58 µM; HUVEC E-selectin immunofluorescence imaging; normalized: neutral wells 0, TNF-alpha wells 100; 260,000 tested, 0.37% active; P16581;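 active = mean E-selectin-positive cell signal at least 10% of the positive control, reached in at least 60% of replicates, without over 20% cell loss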
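Read-out: % PE-positive cells | Test system: HUVEC | Doses: One compound dose added by pin transfer | Buffer or medium: EGM-2 over gelatin coat | Signal: Immunofluorescence imaging | Benchmarks: TNF-alpha, DMSO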
SIRT5 block: inhibitors of human sirtuin-5 desuccinylase. Q9NXA8. Purified SirT5, succinyl-peptide AMC, trypsin-coupled fluorescence. AID 652115. inhibition, % at 15 µM. 330,000 tested, 1.1% active; in the data active = inhibition above about 15%
Target sequence (Q9NXA8 whole entry, looked up): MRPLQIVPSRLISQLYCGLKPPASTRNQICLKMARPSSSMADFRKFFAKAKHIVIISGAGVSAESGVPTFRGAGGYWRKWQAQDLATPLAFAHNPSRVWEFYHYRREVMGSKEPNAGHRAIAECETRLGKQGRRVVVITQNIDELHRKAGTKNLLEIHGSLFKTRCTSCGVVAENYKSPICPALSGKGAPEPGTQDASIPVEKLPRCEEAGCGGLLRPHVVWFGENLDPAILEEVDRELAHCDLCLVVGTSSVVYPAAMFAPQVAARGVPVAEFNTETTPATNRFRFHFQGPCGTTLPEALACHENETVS
C2C12 statin: protects C2C12 myotubes from simvastatin toxicity; ATP luminescence, 48 h; scaled: DMSO 0, geranylgeraniol control 100; rescue of ATP level, % at 7.49 µM; 330,000 tested, 0.78% active;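 active = mean ATP rescue above about 67%, or every replicate alone reaching that limit, limit read from the data, passing the limit was not always enough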;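 note: myotubes were challenged with 10 µM simvastatin during compound exposure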
rRNA inh HTS: selective bacterial rRNA inhibition in E. coli. 350,000 tested, 1.6% active. E. coli WT GFP vs humanized-ribosome RFP mutants, fluorescence, 24 h; hits give low values; DMSO median 0, no signal -100. GFP signal change (wild-type ribosome), % (test concentration not listed);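 active = significant combined selectivity score with lowered wild-type GFP, culture density cut under 30%, mutant RFP and density less affected; inactive = any of these conditions unmet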
FN deposit inh: fibronectin deposition inhibition; 350,000 tested, 0.086% active; AH1F fibroblasts, Alexa488-fibronectin deposition fluorescence, overnight; AID 743247; inhibition, % at 12.6 µM;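 active = mean inhibition across replicates of 30% or more, regardless of how many single replicates reach that level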;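 note: positive control wells lacked labelled fibronectin entirely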
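Material: AH1F fibroblast monolayer depositing Alexa488-labelled fibronectin into matrix / Amount: 10000 AH1F cells per well / Signal: fluorescence 485/525 nm / Medium: DMEM, 2% serum / Compound: single dose, pinned / Incubation: 1 h cell adhesion before compound, then overnight fibronectin incubation / Reagent: Alexa488-FN, 24 nM final / Read-out: inhibition of fibronectin deposition signal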
Numbers without * were called inactive; · = no result shown.

SMILES	FGF22 binding	E-sel inducer	SIRT5 block	C2C12 statin	rRNA inh HTS	FN deposit inh
CC(=O)c1c(COC(=O)c2ccccc2Cl)nc2ccccc2[n+]1[O-]	0.1	0.1	-1.1	0.2	-35.1*	8.4
O=C(NCc1cccnc1)Nc1ccc2c(c1)OCO2	43.2*	·	-2.7	·	13.8	14.5
C[C@@H]1CCCCO[C@@H](CN(C)C(=O)Nc2cccc3ccccc23)[C@H](C)CN([C@H](C)CO)C(=O)c2cc(NS(=O)(=O)c3cccs3)ccc2O1	-0.5	0.1	1.1	107.6*	-3.2	·
COc1ccccc1S(=O)(=O)N[C@@H]1CC[C@@H](CC(=O)N2CCN(C)CC2)O[C@@H]1CO	0.1	0.1	-2.5	7.2	2.8	-5.5
CN1C[C@@H](O)COC[C@@H]2O[C@H](CC(=O)N3CCN(c4ccccc4)CC3)CC[C@H]21	-0.1	0.0	-5.0	-2.2	6.3	0.1
Cc1cccc(NC(=O)c2ccc(S(=O)(=O)N3CCCCC3)cc2)n1	0.1	·	·	1.6	-6.5	38.1*
N#C[C@H]1[C@@H](c2ccccc2-c2ccccc2F)[C@H](CO)N1C(=O)C1CCOCC1	0.2	-0.1	1.7	·	2.0	-4.6
CCOC(=O)c1cnc2cc(F)c(F)cc2c1N1CCOCC1	-0.3	0.3	-2.7	-4.4	-1.5	-3.6
O=C(Cc1ccccc1)N[C@@H]1C=C[C@@H](CC(=O)N2CCCCC2)O[C@H]1CO	0.4	0.2	0.6	2.1	8.0	17.3
CCC(C)C(=O)Nc1nnc(SCC(=O)Nc2ccc(F)cc2)s1 (centres undefined)	0.2	·	0.8	·	-5.5	·
COCC#Cc1cnc2c(c1)C(=O)N([C@@H](C)CO)C[C@@H](C)[C@@H](CN(C)C(=O)c1cnccn1)O2	0.0	·	2.5	-5.3	0.4	·
C[C@H](CO)N1C[C@H](C)[C@@H](CN(C)S(=O)(=O)c2ccccc2)Oc2ccc(NC(=O)CCCCCC(=O)Nc3ccccc3N)cc2C1=O	-0.3	-0.4	18.5*	·	-6.5	·
C=CCn1c(COc2cccc3cccnc23)nnc1SCC(=O)O	·	·	·	105.3*	·	·
CCn1c(-c2sc(-c3ccccc3)nc2C)n[nH]c1=S	0.6	·	-3.6	·	-29.8*	3.6
COc1ccc(S(=O)(=O)N(C)C[C@H]2Oc3ccc(NC(=O)Nc4ccc(F)cc4)cc3C(=O)N([C@H](C)CO)C[C@H]2C)cc1	0.0	-0.2	21.3*	-48.1	-1.4	·
Cc1ccc(C(=O)OCC(=O)NC2CCS(=O)(=O)C2)c(C)c1 (centres undefined)	-0.4	·	11.5	-1.5	1.7	4.1
O=C(C[C@H]1C=C[C@H](NS(=O)(=O)c2ccc(F)cc2)[C@H](CO)O1)N1CCC(Cc2ccccc2)CC1	-0.1	0.0	0.7	13.5	-1.7	1.9
CCOc1ccc2nc(-c3ccccc3)nc(SCC(=O)OC)c2c1	0.2	0.1	-0.8	-14.5	1.3	-5.1
Cc1c(C(=O)Nc2nc(-c3ccccn3)cs2)oc2ccccc12	·	·	·	-33.3	·	·
COc1cc2ccccc2cc1C(=O)OCC(=O)NC1CCS(=O)(=O)C1 (centres undefined)	43.0*	·	7.3	·	12.0	3.6
COc1cccc(C(=O)Nc2ccc(C(F)(F)F)n(C)c2=O)c1	-0.1	·	20.3*	0.6	0.6	·
COC(=O)C[C@H]1CC[C@@H](N)[C@H](CO)O1	0.4	·	-0.2	3.1	·	·
C[C@H]1CCCCO[C@@H](CN(C)C(=O)Nc2ccc3c(c2)OCO3)[C@@H](C)CN([C@@H](C)CO)C(=O)c2cc(NS(=O)(=O)c3cccs3)ccc2O1	0.0	0.2	12.3	83.9*	-1.4	-7.2
C[C@@H]1CN([C@H](C)CO)C(=O)Cc2cc(NC(=O)C3CC3)ccc2O[C@H]1CN(C)Cc1ccccc1	-0.1	0.1	-6.6	5.4	2.1	·
Cc1ccc2ccccc2c1CSc1nc(N)nc2c1ncn2CC(C)C	-0.2	-0.3	-0.5	·	-29.8*	-4.1
SMILES	FGF22 binding	E-sel inducer	SIRT5 block	C2C12 statin	rRNA inh HTS	FN deposit inh
COc1ccc(S(=O)(=O)Nc2ccc3c(c2)C(=O)N([C@@H](C)CO)C[C@@H](C)[C@H](CN(C)S(C)(=O)=O)OCCCC[C@@H](C)O3)cc1	-0.5	0.2	-7.9	·	-0.2	·
CC1(C)CC(=O)C=C(c2ccc(-c3ccc4[nH]ccc4c3)cc2)C1=O	0.3	0.2	-2.6	-13.7	-15.9	·
C/C=C/c1ccc([C@H]2[C@@H](CO)N[C@@H]2CNC(=O)C2CCCC2)cc1	·	0.0	6.0	·	0.8	13.0
C[C@@H]1CN([C@H](C)CO)S(=O)(=O)c2ccc(/C=C/c3ccccc3)cc2O[C@H]1CN(C)C(=O)c1ccncc1	-0.5	0.7	3.7	-9.9	-7.9	·
CO[C@H]1CN(C)C(=O)c2cc(NC(=O)C3CC3)ccc2OC[C@@H](C)N(C(=O)CN2CCOCC2)C[C@@H]1C	0.0	0.2	-1.0	-0.5	3.6	-1.7
Cc1ccc(NC(=O)CN2C(=O)COc3ccc(C)cc32)nc1	·	·	·	81.1*	·	-5.0
O=[N+]([O-])c1ccc(CC(Cl)c2ccccn2)cc1 (centres undefined)	0.2	-0.3	-2.7	1.1	-23.6*	-7.0
COc1ccccc1/C=N/NC(=O)COCC(=O)N/N=C/c1ccccc1OC	0.2	-0.2	18.8*	-2.1	-0.3	-3.5
COc1cc(OC)cc(C(=O)NCC(=O)OCC(=O)N2c3ccccc3NC(=O)C2(C)C)c1	43.9*	·	0.8	·	5.7	·
COc1ccc(S(=O)(=O)Nc2ccc3c(c2)C(=O)N([C@@H](C)CO)C[C@H](C)[C@@H](CN(C)C(=O)NC(C)C)OCCCC[C@@H](C)O3)cc1	-0.1	0.0	7.3	·	4.0	·
COc1ccc(-c2cc(=O)oc3cc(OC(C)C(=O)NCc4ccccn4)ccc23)cc1 (centres undefined)	48.8*	·	·	-2.1	·	·
C[C@@H]1CN([C@@H](C)CO)C(=O)c2ccccc2-c2ccccc2CO[C@H]1CN(C)Cc1ccccc1C(F)(F)F	-0.8	0.0	27.6*	·	0.9	2.9
COc1cc(C(=O)NCC(=O)NNC(=O)C2COc3ccccc3O2)cc(OC)c1OC (centres undefined)	0.1	151.6*	-1.1	1.0	6.2	-0.7
C[C@@H]1CN([C@@H](C)CO)C(=O)c2cc(NC(=O)Cc3ccccc3)ccc2O[C@@H](C)CCCCO[C@@H]1CN(C)S(=O)(=O)c1ccc(F)cc1	0.1	-0.1	·	101.0*	3.2	5.6
OC(CNCc1ccccc1)COc1ccccc1 (centres undefined)	0.1	-0.1	24.0*	18.7	14.7	-15.7
O=C(C[C@H]1CC[C@@H]2[C@H](COC[C@H](O)CN2C(=O)c2cc(Cl)cc(Cl)c2)O1)N1CCc2ccccc2C1	-0.2	-0.1	-8.3	11.5	-6.9	-7.9
Cc1ccc(S(=O)(=O)Nc2ccc3c(c2)C(=O)N([C@@H](C)CO)C[C@H](C)[C@@H](CN(C)C(=O)Nc2ccc(C(F)(F)F)cc2)O3)cc1	-0.2	0.2	15.9*	-74.2	0.2	·
CN(C)C(=O)[C@H]1[C@H](CO)[C@H]2Cn3c(ccc(-c4ccc(F)cc4)c3=O)[C@@H]1N2CCc1ccccc1	-0.1	0.1	21.8*	4.3	-8.1	·
C[C@@H]1CN([C@@H](C)CO)C(=O)Cc2cc(NC(=O)Nc3cccc4ccccc34)ccc2O[C@H]1CN(C)Cc1ccc2c(c1)OCO2	-0.2	·	1.3	75.2*	4.6	·
Cc1ccc(S(=O)(=O)C=CS(=O)(=O)c2ccc(C)cc2)cc1	-0.1	·	1.8	-22.8	3.0	15.9

Compound activity: PubChem, Broad Institute
